The source made the active and inactive calls. The rule behind the calls is not given here.
Experiments:
[1] = system: Yersinia pseudotuberculosis; assay: Effect on T3S in Yersinia pseudotuberculosis 3 pIB29 assessed as inhibition of light emission at 50 uM by luciferase reporter gene assay
In short: (§1)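 YPIII pIB29 (yopE-luxAB) reporter strain grown overnight at ambient temperature in BHI with 5 mM EGTA and 20 mM MgCl2 to deplete calcium. Culture adjusted to OD600 0.15-0.25 and added to compounds in DMSO (final ≤1%). Incubated 1 h at ambient temperature with shaking, then 2 h at 37 °C. Decanal substrate added and luminescence read at once. Triplicates; repeated on ≥2 occasions.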

[2] = system: Yersinia pseudotuberculosis; assay: Effect on T3S in Yersinia pseudotuberculosis 3 pIB29 assessed as inhibition of light emission at 10 uM by luciferase reporter gene assay; in short: as §1
[3] = system: Yersinia pseudotuberculosis; assay: Effect on T3S in Yersinia pseudotuberculosis 3 pIB29 assessed as inhibition of light emission at 100 uM by luciferase reporter gene assay; in short: as §1
[4] = system: Yersinia pseudotuberculosis; assay: Effect on T3S in Yersinia pseudotuberculosis 3 pIB29 assessed as inhibition of light emission at 20 uM by luciferase reporter gene assay; in short: as §1
[5] = system: Yersinia pseudotuberculosis; assay: Effect on T3S in Yersinia pseudotuberculosis 3 pIB29 assessed as inhibition of light emission at 2 uM by luciferase reporter gene assay; in short: as §1
[6] = system: Yersinia pseudotuberculosis; assay: Effect on T3S in Yersinia pseudotuberculosis 3 pIB29 assessed as inhibition of light emission at 0.5 uM by luciferase reporter gene assay; in short: as §1
[7] = system: Yersinia pseudotuberculosis; assay: Effect on T3S in Yersinia pseudotuberculosis 3 pIB29 assessed as inhibition of light emission at 1 uM by luciferase reporter gene assay; in short: as §1
[8] = system: Yersinia pseudotuberculosis; assay: Effect on T3S in Yersinia pseudotuberculosis 3 pIB29 assessed as inhibition of light emission at 5 uM by luciferase reporter gene assay; in short: as §1

COc1cc(Cl)c(C)cc1NC(=O)c1cccc(C(C)C)c1O
inhibition [1]: 19%
inhibition [2]: 23%
inhibition [3]: 5%
inhibition [4]: 25%

CC(=O)Oc1c(Cl)cccc1C(=O)Nc1ccc(SC(F)(F)F)cc1
inhibition [1]: 98%
inhibition [2]: 55%
inhibition [5]: 12%
inhibition [6]: -1%
inhibition [3]: 100%
inhibition [7]: 6%
inhibition [4]: 70%
inhibition [8]: 34%

O=C(Nc1ccc(SC(F)(F)F)cc1)c1cccc(Cl)c1O
inhibition [1]: 99%
inhibition [2]: 61%
inhibition [5]: 13%
inhibition [6]: -2%
inhibition [3]: 100%
inhibition [7]: 3%
inhibition [4]: 81%
inhibition [8]: 38%

CC(=O)Oc1c(Cl)cc(Cl)c(Cl)c1C(=O)Nc1cc(C)cc(C)c1
inhibition [1]: 5%
inhibition [2]: 6%
inhibition [3]: 20%
inhibition [4]: 6%

O=C(Nc1ccc(F)cc1)c1c(O)c(Cl)cc(Cl)c1Cl
inhibition [1]: 32%
inhibition [2]: 19%
inhibition [3]: 45%
inhibition [4]: 19%

CC(=O)Oc1c(Cl)cc(Cl)c(Cl)c1C(=O)Nc1ccc(SC(F)(F)F)cc1
inhibition [1]: 89%
inhibition [2]: 67%
inhibition [5]: 42%
inhibition [6]: 5%
inhibition [3]: 92%
inhibition [7]: 15%
inhibition [4]: 95%
inhibition [8]: 47%

O=C(Nc1ccc(Cl)cc1)c1cc(I)ccc1O
inhibition [1]: 80%
inhibition [2]: 91%
inhibition [5]: 90%
inhibition [6]: 55%
inhibition [3]: 78%
inhibition [7]: 68%
inhibition [4]: 85%
inhibition [8]: 91%

CC(=O)Oc1c(Cl)cccc1C(=O)Nc1ccc(Br)cc1
inhibition [1]: 78%
inhibition [2]: 18%
inhibition [5]: 9%
inhibition [6]: -2%
inhibition [3]: 99%
inhibition [7]: 8%
inhibition [4]: 36%
inhibition [8]: 12%

CC(=O)Oc1c(I)cc(I)cc1C(=O)Nc1ccc(F)cc1
inhibition [1]: 86%
inhibition [2]: 60%
inhibition [5]: 15%
inhibition [6]: 12%
inhibition [3]: 93%
inhibition [7]: 6%
inhibition [4]: 76%
inhibition [8]: 31%

CC(=O)Oc1ccc(F)cc1C(=O)Nc1ccc(C(C)(C)C)cc1
inhibition [1]: 22%
inhibition [2]: 37%
inhibition [3]: 22%
inhibition [4]: 37%

O=C(Nc1ccccc1)c1c(O)c(Cl)cc(Cl)c1Cl
inhibition [1]: 23%
inhibition [2]: 22%
inhibition [3]: 31%
inhibition [4]: 21%

COc1cc(Cl)c(C)cc1NC(=O)c1cc(C)ccc1O
inhibition [1]: 16%
Activity [2]: inactive
inhibition [3]: -1%
Activity [4]: inactive

CC(=O)Oc1c(I)cc(I)cc1C(=O)Nc1ccc(Br)cc1
inhibition [1]: 94%
inhibition [2]: 69%
inhibition [5]: 7%
inhibition [6]: 11%
inhibition [3]: 95%
inhibition [7]: 8%
inhibition [4]: 86%
inhibition [8]: 38%

O=C(Nc1ccc(F)cc1)c1cc(I)cc(I)c1O
inhibition [1]: 99%
inhibition [2]: 62%
inhibition [5]: 6%
inhibition [6]: 5%
inhibition [3]: 100%
inhibition [7]: 3%
inhibition [4]: 78%
inhibition [8]: 26%

O=C(Nc1ccc(Br)cc1)c1cc(I)cc(I)c1O
inhibition [1]: 100%
inhibition [2]: 100%
inhibition [5]: 74%
inhibition [6]: 36%
inhibition [3]: 100%
inhibition [7]: 64%
inhibition [4]: 100%
inhibition [8]: 94%

CC(=O)Oc1ccc(Cl)cc1C(=O)Nc1ccc(Cl)c(C)c1
inhibition [1]: 100%
inhibition [2]: 99%
inhibition [5]: 62%
inhibition [6]: 15%
inhibition [3]: 100%
inhibition [7]: 50%
inhibition [4]: 100%
inhibition [8]: 91%

CC(=O)Oc1c(Cl)cc(Cl)c(Cl)c1C(=O)Nc1ccc(C(C)(C)C)cc1
inhibition [1]: 19%
inhibition [2]: 4%
inhibition [3]: 12%
inhibition [4]: 7%

O=C(Nc1ccc(SC(F)(F)F)cc1)c1cc(I)ccc1O
inhibition [1]: 49%
inhibition [2]: 57%
inhibition [5]: 53%
inhibition [6]: 17%
inhibition [3]: 51%
inhibition [7]: 53%
inhibition [4]: 57%
inhibition [8]: 55%

O=C(Nc1ccc(Br)cc1)c1cc(I)ccc1O
inhibition [1]: 62%
inhibition [2]: 71%
inhibition [5]: 68%
inhibition [6]: 20%
inhibition [3]: 60%
inhibition [7]: 49%
inhibition [4]: 67%
inhibition [8]: 68%

CC(=O)Oc1c(Br)cc(Br)cc1C(=O)Nc1ccccc1F
inhibition [1]: 61%
inhibition [2]: 6%
inhibition [3]: 83%
inhibition [4]: 15%

O=C(Nc1cc(Cl)ccc1F)c1cc(I)cc(I)c1O
inhibition [1]: 100%
inhibition [2]: 53%
inhibition [5]: 6%
inhibition [6]: 7%
inhibition [3]: 100%
inhibition [7]: 2%
inhibition [4]: 92%
inhibition [8]: 19%

CC(=O)Oc1c(I)cc(I)cc1C(=O)Nc1ccccc1
inhibition [1]: 75%
inhibition [2]: 30%
inhibition [3]: 94%
inhibition [4]: 48%

CC(C)(C)c1ccc(NC(=O)c2cc(I)cc(I)c2O)cc1
inhibition [1]: 41%
inhibition [2]: 33%
inhibition [3]: 42%
inhibition [4]: 40%

CCCCCCCc1ccc(NC(=O)c2cc(I)cc(I)c2O)cc1
inhibition [1]: 22%
inhibition [2]: 30%
inhibition [3]: 3%
inhibition [4]: 27%

CCCCCCCc1ccc(NC(=O)c2cc(I)cc(I)c2OC(C)=O)cc1
inhibition [1]: 17%
inhibition [2]: 19%
inhibition [3]: 5%
inhibition [4]: 19%

Cc1ccc(C(=O)Nc2ccccc2F)c(O)c1
inhibition [1]: 35%
inhibition [2]: 23%
inhibition [3]: 34%
inhibition [4]: 21%

CC(=O)Oc1c(Cl)cc(Cl)c(Cl)c1C(=O)Nc1ccc(F)cc1
inhibition [1]: 32%
inhibition [2]: 19%
inhibition [3]: 54%
inhibition [4]: 23%

COc1cc(Cl)c(C)cc1NC(=O)c1cc(I)cc(I)c1OC(C)=O
inhibition [1]: 35%
inhibition [2]: 11%
inhibition [3]: 50%
inhibition [4]: 19%

CC(=O)Oc1ccc(Br)cc1C(=O)Nc1cc(C(C)(C)C)cc(C(C)(C)C)c1
inhibition [1]: 15%
Activity [2]: inactive
inhibition [3]: 0%
Activity [4]: inactive

CC(=O)Oc1ccccc1C(=O)Nc1ccc(Cl)cc1
inhibition [1]: 92%
inhibition [2]: 23%
inhibition [3]: 99%
inhibition [4]: 44%

O=C(Nc1ccc(Cl)cc1)c1ccccc1O
inhibition [1]: 99%
inhibition [2]: 14%
inhibition [3]: 100%
inhibition [4]: 64%

Cc1cc(C)cc(NC(=O)c2c(O)c(Cl)cc(Cl)c2Cl)c1
inhibition [1]: 46%
inhibition [2]: 21%
inhibition [3]: 52%
inhibition [4]: 24%

CC(=O)Oc1c(Cl)cc(Cl)c(Cl)c1C(=O)Nc1ccccc1
inhibition [1]: 12%
Activity [2]: inactive
inhibition [3]: 10%
Activity [4]: inactive

COc1cc(Cl)c(C)cc1NC(=O)c1cc(C)ccc1OC(C)=O
inhibition [1]: -2%
Activity [2]: inactive
Activity [4]: inactive

O=C(Nc1ccccc1F)c1cc(Br)cc(Br)c1O
inhibition [1]: 64%
inhibition [2]: 14%
inhibition [3]: 78%
inhibition [4]: 29%

CC(C)(C)c1ccc(NC(=O)c2c(O)c(Cl)cc(Cl)c2Cl)cc1
inhibition [1]: 23%
inhibition [2]: 27%
inhibition [3]: 34%
inhibition [4]: 28%

CC(C)(C)c1ccc(NC(=O)c2cc(F)ccc2O)cc1
inhibition [1]: 13%
inhibition [2]: 13%
inhibition [3]: 8%
inhibition [4]: 12%

COc1cc(Cl)c(C)cc1NC(=O)c1cccc(C(C)C)c1OC(C)=O
inhibition [1]: 4%
inhibition [2]: 10%
inhibition [3]: -1%
inhibition [4]: 8%

CC(C)(C)c1cc(NC(=O)c2cc(Br)ccc2O)cc(C(C)(C)C)c1
inhibition [1]: -4%
inhibition [2]: 12%
inhibition [3]: 0%
inhibition [4]: 9%

COc1cc(Cl)c(C)cc1NC(=O)c1cc(I)cc(I)c1O
inhibition [1]: 57%
inhibition [2]: 35%
inhibition [3]: 67%
inhibition [4]: 55%

CC(=O)Oc1c(C(=O)Nc2ccc(SC(F)(F)F)cc2)cc2cc(Br)ccc2c1Br
inhibition [1]: 4%
inhibition [2]: 9%
inhibition [3]: -3%
inhibition [4]: 10%

CC(=O)Oc1c(I)cc(I)cc1C(=O)Nc1ccc(C(C)(C)C)cc1
inhibition [1]: 17%
inhibition [2]: 17%
inhibition [3]: 2%
inhibition [4]: 20%

O=C(Nc1ccc(Cl)cc1)c1cc(F)cc(F)c1
Activity [1]: inactive
Activity [2]: inactive
Activity [3]: inactive
Activity [4]: inactive

O=C(Nc1ccccc1)c1cc(I)cc(I)c1O
inhibition [1]: 87%
inhibition [2]: 32%
inhibition [3]: 99%
inhibition [4]: 51%

O=C(Nc1ccc(SC(F)(F)F)cc1)c1cc2cc(Br)ccc2c(Br)c1O
inhibition [1]: 63%
inhibition [2]: 41%
inhibition [3]: 63%
inhibition [4]: 55%

CC(=O)Oc1cc(C)ccc1C(=O)Nc1ccccc1F
inhibition [1]: 53%
inhibition [2]: 0%
inhibition [3]: 95%
inhibition [4]: 8%

— ChEMBL document CHEMBL1138297, “Design, synthesis, and multivariate quantitative structure-activity relationship of salicylanilides--potent inhibitors of type III secretion in Yersinia” (J Med Chem, 2007)
